Data taken from ChEMBL document CHEMBL4400579, “Antibacterial Strategy against H. pylori: Inhibition of the Radical SAM Enzyme MqnE in Menaquinone Biosynthesis” (ACS Med Chem Lett, 2019).
Activity calls are given as the source filed them. The rule behind the calls is not given here.

Key:
[1] = target: T1, Aminodeoxyfutalosine synthase (Thermus thermophilus (strain HB8 / ATCC 27634 / DSM 579), UniProt Q5SK48); assay: Inhibition of N-terminal His6-tagged Thermus thermophilus HB8 MqnE expressed in Escherichia coli BL21 (DE3) co-expressing [4Fe-4S]2+ cluster using 3-(1-carboxyvinyloxy)benzoic acid as substrate preincubated for 15 mins in presence of SAM and substrate followed by Ti(3+)citrate addition and measured by discontinuous HPLC analysis
T1 sequence (Q5SK48 whole entry): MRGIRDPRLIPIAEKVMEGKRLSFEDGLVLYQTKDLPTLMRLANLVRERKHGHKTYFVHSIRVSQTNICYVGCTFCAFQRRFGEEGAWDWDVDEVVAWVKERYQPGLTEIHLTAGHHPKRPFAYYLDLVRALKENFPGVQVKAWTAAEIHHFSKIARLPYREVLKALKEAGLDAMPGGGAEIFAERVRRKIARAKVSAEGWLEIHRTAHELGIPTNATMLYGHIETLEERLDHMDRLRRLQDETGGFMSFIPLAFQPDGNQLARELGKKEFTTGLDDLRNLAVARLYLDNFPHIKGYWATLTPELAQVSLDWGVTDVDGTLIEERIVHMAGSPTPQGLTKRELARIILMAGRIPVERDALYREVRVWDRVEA
Summary of the method: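 [4Fe-4S]2+-reconstituted T. thermophilus MqnE preincubated with a range of inhibitor concentrations plus excess SAM and substrate 1. Reaction started by reducing the enzyme with Ti(III) citrate. Aminofutalosine formation followed by discontinuous HPLC. Normalized relative initial rates plotted against inhibitor concentration to give IC50. Where IC50 fell within 5-fold of enzyme concentration, Ki fitted with the Morrison tight-binding equation.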

[2] = Antibacterial activity against Campylobacter jejuni ATCC 33560 AS-83-79 measured after 16.4 hrs; type: functional, Campylobacter jejuni subsp. jejuni
Summary of the method: (§1)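 Bacterial growth inhibition measured by 96-well plate liquid culture. IC50 values taken as reported for each organism.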

[3] = target: T2, Aminodeoxyfutalosine synthase (Thermus thermophilus (strain HB8 / ATCC 27634 / DSM 579)) (UniProt Q5SK48); assay: Reversible inhibition of N-terminal His6-tagged Thermus thermophilus HB8 MqnE expressed in Escherichia coli BL21 (DE3) co-expressing [4Fe-4S]2+ cluster assessed as restoration of enzyme activity at 2 mM using 3-(1-carboxyvinyloxy)benzoic acid as substrate preincubated for 1 hr in presence of SAM, substrate and Ti(3+)citrate followed by compound washout and subsequent addition of SAM, substrate and Ti(3+)citrate measured after 1 hr by HPLC analysis
T2 sequence (whole entry): T1 sequence (Q5SK48 whole entry)
Summary of the method: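 Reversibility test: MqnE preincubated with inhibitor for 1 h, inhibitor then removed by gel filtration, and enzyme activity compared for restoration.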

[4] = test system: Helicobacter pylori; assay: Antibacterial activity against Helicobacter pylori 26695 ATCC 700392 measured after 72 hrs; type: functional, organism-based; conditions: 26695 ATCC 700392, 72 h; summary of the method: as §1

Row | SMILES | IC50 [1] | Ki [1] | IC50 [2] | inhibition [3] | IC50 [4]
1 | C=C(Cc1cccc(C(=O)O)c1)C(=O)O | 38.7 µM | 3.1 µM | 13.6 µM | Active | 1.8 µM
2 | CCCCSC[C@H]1CN(Cc2c[nH]c3c(N)ncnc23)C[C@@H]1O |  |  | 1.4 µM |  | 0.012 µM
3 | CN[C@@H]1[C@@H](O)[C@@H](O[C@@H]2[C@@H](O)[C@H](O[C@H]3O[C@H]([C@@H](C)N)CC[C@H]3N)[C@@H](N)C[C@H]2N)OC[C@]1(C)O [GENTAMICIN C2] |  |  | 1.9 µM |  | 0.26 µM
4 | Nc1ncnc2c1ncn2[C@@H]1O[C@H](CCC(Cc2cccc(C(=O)O)c2)C(=O)O)[C@@H](O)[C@H]1O (some centres not stated) | 839 µM |  | 83.3 µM |  | 16.1 µM
